Measurements reported in ChEMBL document CHEMBL1125275, “2-[(arylmethyl) amino]-2-methyl-1,3-propanediol DNA intercalators. An examination of the effects of aromatic ring variation on antitumor activity and DNA binding” (J Med Chem, 1991).
Calls of active or inactive are those of the source. No cut-off for these calls is given here.

Experiments:
Mus musculus [1] = species on record: Mus musculus; test: Percent increase in life span (% ILS) was tested at optimal dose.; type: functional
Procedure, shortened: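 In vivo murine P388 lymphocytic leukemia screen; antitumor effect read as percent increase in life span (% ILS).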

Mus musculus [2] = species on record: Mus musculus; test: Number of animals survived after 30 days of treatment; 0/6.; type: functional
P388 [3] = test: Antitumor activity in murine lymphocytic leukemia P388 cells; type: functional, Mus musculus
Procedure, shortened: (§1)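 Preliminary in vivo antitumor screen in mice bearing murine lymphocytic leukemia P388. The read-out is percent increase in life span (% ILS). Highest nontoxic doses used in the assay are reported in parentheses.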

P388 [4] = test: Lethal dose in murine lymphocytic leukemia P388 cells; type: functional, Mus musculus
P388 [5] = test: The compound tested for the highest non-toxic dose in murine lymphocytic leukemia P388.; type: functional, Mus musculus
Procedure, shortened: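 In vivo murine P388 lymphocytic leukemia screen; the value reported is the highest nontoxic dose used in the assay.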

Mus musculus [6] = species on record: Mus musculus; test: Percent increase in life span (% ILS) was tested at optimal dose; I indicates inactive; type: functional, organism-based; procedure, shortened: as §1
Mus musculus [7] = species on record: Mus musculus; test: Number of animals survived after 30 days; 3/6; type: functional
Mus musculus [8] = species on record: Mus musculus; test: Number of animals survived after 60 days; 0/6; type: functional
P388 [9] = test: The compound tested for the lethal dose in murine lymphocytic leukemia P388.; type: ADME; details: mouse
Mus musculus [10] = species on record: Mus musculus; test: Number of animals survived after 30 days; 1/6; type: functional
Mus musculus [11] = species on record: Mus musculus; test: Number of animals survived after 60 days; 3/6; type: functional
Mus musculus [12] = species on record: Mus musculus; test: Number of animals survived after 30 days; 6/8; type: functional
Mus musculus [13] = species on record: Mus musculus; test: Number of animals survived after 30 days; 4/6; type: functional
Mus musculus [14] = species on record: Mus musculus; test: Number of animals survived after 30 days; type: functional
Mus musculus [15] = species on record: Mus musculus; test: Number of animals survived after 30 days; 2/6; type: functional

Compound | ILS (Mus musculus [1]) [%] | No. of animals survived (Mus musculus [2]) | Optimal dose (P388 [3]) [mg/kg] | LD20 (P388 [4]) [mg/kg] | Highest non-toxic dose (P388 [5]) [mg/kg] | ILS (Mus musculus [6]) | further results
CC(CO)(CO)NCc1ccc2c3cccc4cccc(c5cccc1c52)c43.Cl | 100 | 0 | 350 | 425 | – | – | –
CC(CO)(CO)NCc1ccc2c(c1)Cc1ccccc1-2.Cl | – | – | 225 | – | 225 | inactive | –
CC(CO)(CO)NCc1c2c3c(cccc3c3ccccc13)CC2 | 200 | – | 60 | 70 | – | – | No. of animals survived (Mus musculus [7]): 3; No. of animals survived (Mus musculus [8]): 0
CC(CO)(CO)NCc1ccc2ccccc2c1.Cl | – | – | 240 | – | 240 | inactive | –
CC(CO)(CO)NCc1ccc2c(ccc3ccccc32)c1.Cl | 33 | 0 | 200 | 175 | – | – | –
CC(CO)(CO)NCc1ccc2c3c1ccc1cccc(c13)C2 | 45 | 0 | 270 | 300 | – | – | –
CC(CO)(CO)NCc1c2ccccc2c2ccc3cccc4ccc1c2c43 | 100 | 0 | 100 | 123 | – | – | –
CC(CO)(CO)NCc1ccc2cccc3c2c1-c1ccccc1-3.Cl | 100 | 0 | 140 | – | – | – | LD20 (P388 [9]): 140 mg/kg
CC(CO)(CO)NCc1cccc2ccc3ccccc3c12.Cl | – | – | 269 | – | 269 | inactive | –
CC(CO)(CO)NCc1cccc2ccc3c4ccccc4ccc3c12 | 120 | – | 225 | 225 | – | – | No. of animals survived (Mus musculus [10]): 1; No. of animals survived (Mus musculus [8]): 0
CC(CO)(CO)NCc1cccc2c1-c1cccc3cccc-2c13.Cl | 142 | 0 | 100 | – | – | – | LD20 (P388 [9]): 123 mg/kg
CC(CO)(CO)NCc1c2c(cc3ccccc13)Cc1ccccc1-2 | 210 | – | 250 | – | 250 | – | No. of animals survived (Mus musculus [7]): 3; No. of animals survived (Mus musculus [8]): 0
CC(CO)(CO)NCc1ccc(-c2ccccc2)c2ccccc12.Cl | – | – | 175 | – | 175 | inactive | –
CC(CO)(CO)NCc1ccc2c(ccc3cc4ccccc4cc32)c1 | 20 | 0 | 200 | 200 | – | – | –
CC(CO)(CO)NCc1ccc2c(ccc3c4ccccc4ccc23)c1 | – | – | 450 | 450 | – | inactive | –
CC(CO)(CO)NCc1cccc2cc3ccccc3cc12.Cl | 125 | 0 | 120 | 110 | – | – | –
CC(CO)(CO)NCc1ccc2c3ccccc3c3ccccc3c2c1.Cl | 100 | 0 | 85 | 85 | – | – | –
CC(CO)(CO)NCc1ccc2ccc3ccccc3c2c1.Cl | 20 | 0 | 225 | 250 | – | – | –
CC(CO)(CO)NCc1cc2c3ccccc3ccc2c2ccccc12 [CRISNATOL] | 215 | – | 120 | 120 | – | – | No. of animals survived (Mus musculus [11]): 3; No. of animals survived (Mus musculus [12]): 6
CC(CO)(CO)NCc1c2ccccc2cc2ccccc12.Cl | 30 | 0 | 150 | 150 | – | – | –

Compound | ILS (Mus musculus [1]) [%] | No. of animals survived (Mus musculus [2]) | Optimal dose (P388 [3]) [mg/kg] | LD20 (P388 [4]) [mg/kg] | Highest non-toxic dose (P388 [5]) [mg/kg] | ILS (Mus musculus [6]) | further results
CC(CO)(CO)NCc1c2c3c(cccc3c3ccccc13)C=C2 | 225 | – | 110 | 125 | – | – | No. of animals survived (Mus musculus [13]): 4; No. of animals survived (Mus musculus [8]): 0
CC(CO)(CO)NCc1ccc2c3c(cccc13)-c1ccccc1-2.Cl | 190 | – | 105 | – | – | – | No. of animals survived (Mus musculus [14]): 5; LD20 (P388 [9]): 110 mg/kg; No. of animals survived (Mus musculus [11]): 3
CC(CO)(CO)NCc1cccc2c3ccccc3c3ccccc3c12.Cl | 25 | 0 | 155 | 165 | – | – | –
CC(CO)(CO)NCc1ccc2ccc3c4ccccc4ccc3c2c1 | 20 | 0 | 110 | 110 | – | – | –
CCCCCCCCCCCCNC(C)(CO)CO.Cl | – | – | 75 | – | 75 | inactive | –
CC(CO)(CO)NCc1cc2c3c(cccc3c1)-c1ccccc1-2.Cl | 105 | 0 | 160 | – | – | – | LD20 (P388 [9]): 160 mg/kg
CC(CO)(CO)NCc1ccc2c(c1)-c1cccc3cccc-2c13.Cl | – | – | 150 | – | 166 | inactive | –
CC(CO)(CO)NCc1c2ccccc2cc2c1ccc1ccccc12 | 180 | – | 180 | 220 | – | – | No. of animals survived (Mus musculus [15]): 2; No. of animals survived (Mus musculus [8]): 0
CC(CO)(CO)NCc1cc2ccccc2c2ccccc12.Cl | 60 | 0 | 150 | 125 | – | – | –
CC(CO)(CO)NCc1ccccc1.Cl | – | – | 350 | – | 350 | inactive | –
CC(CO)(CO)NCc1c2ccccc2cc2cc3ccccc3cc12 | 165 | – | 60 | 60 | – | – | No. of animals survived (Mus musculus [15]): 2; No. of animals survived (Mus musculus [8]): 0
CC(CO)(CO)NCc1ccc2ccc3cccc4ccc1c2c34.Cl | 120 | 0 | 260 | 275 | – | – | –
CC(CO)(CO)NCc1cc2c3c(ccc4c3c1CCC4)CCC2.Cl | – | – | 151 | – | 151 | inactive | –
CC(CO)(CO)NCc1ccc(-c2ccccc2)cc1.Cl | – | – | 283 | – | 283 | inactive | –
CC(CO)(CO)NCc1cc2ccc3ccccc3c2c2ccccc12 | 42 | 0 | 7.5 | 15 | – | – | –
CC(CO)(CO)NCc1cccc2ccccc12.Cl | – | – | 180 | – | 180 | inactive | –
CC(CO)(CO)NCc1cccc2c1ccc1ccccc12.Cl | 65 | 0 | 230 | 225 | – | – | –
CC(CO)(CO)NCc1ccc2cc3ccccc3cc2c1.Cl | – | – | 250 | – | 250 | inactive | –
CC(CO)(CO)NCc1cc2cccc3ccc4cccc1c4c32.Cl | 45 | 0 | 40 | 40 | – | – | –
